The record followed here is ChEMBL document CHEMBL2407057, “Structural variations on antitumour agents derived from bisacylimidoselenocarbamate. A proposal for structure-activity relationships based on the analysis of conformational behaviour” (Eur J Med Chem, 2013).

Series [1] can be described thus: Prodrug activation assessed as induction of NaBH4-induced […] release at 60 mM after 16 hrs by head space gas chromatography mass spectrometry analysis. The conditions noted are these: 60000 µM. The procedure, abridged: (§1)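 Compounds dissolved at 60 mM in 5% DMSO/H2O and held at room temperature in sealed vials. Headspace sampled at 8, 16 and 24 h for HS-GC–MS on an HP-5MS column with helium carrier at 1 mL/min, 50:1 split, and EI at 70 eV. SCAN mode was used to set SIM for MeSeH (tR 1.5 min) and DiMeDiSe (tR 2.9 min). Read-out was peak area.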

A short description of series [2]: Prodrug activation assessed as induction of NaBH4-induced […] release at 60 mM after 24 hrs by head space gas chromatography mass spectrometry analysis. As to conditions: 60000 µM; call rule not given here. The procedure, abridged:
as §1

The nature of series [3]: Prodrug activation assessed as induction of NaBH4-induced MeSeH release at 60 mM after 8 hrs by head space gas chromatography mass spectrometry analysis. The conditions noted are these: 60000 µM. The procedure, abridged:
as §1

Series [4] can be described thus: Prodrug activation assessed as induction of NaBH4-induced DiMeDiSe release at 60 mM after 8 hrs by head space gas chromatography mass spectrometry analysis. The conditions noted are these: 60000 µM. The procedure, abridged:
as §1

Another series has as its system HT-29. Nature of the series: Cytotoxicity against human HT-29 cells after 72 hrs by MTT assay. The series is classed as functional. As to conditions: HT-29, 72 h; for GI50: read-out: pGI50 (converted).
For a further series, the system named is MCF7. Nature of the series: Cytotoxicity against human MCF7 cells after 72 hrs by MTT assay. The conditions noted are these: MCF7, 72 h; for GI50: read-out: pGI50 (converted). The series is classed as functional.

As to `C[Se]/C(=N\C(=O)c1ccco1)NC(=O)c1ccco1`, the Drug metabolism entry in series [1], in series [2], in series [3] and in series [4] was “Active” each time.

As to `C[Se]/C(=N\C(=O)c1cccs1)NC(=O)c1cccs1`, the Drug metabolism entry was “Active” in series [1], “Active” in series [2], “Not Active” in series [3] and “Active” in series [4].

In the series on HT-29, `C[Se]/C(=N\C(=O)c1sccc1Cl)NC(=O)c1sccc1Cl` gave a TGI of 38.8 µM. Also, the Drug metabolism result in series [3] and in series [4] was “Active” throughout.

As for `C[Se]/C(=N\C(=O)c1csc([N+](=O)[O-])c1)NC(=O)c1csc([N+](=O)[O-])c1`, the Drug metabolism entry was “Active” in series [3] and “Not Active” in series [4].

Turning to `C[Se]/C(=N\C(=O)c1ccno1)NC(=O)c1ccno1`, the Drug metabolism entry in series [3] was “Not Active”; in series [4], “Active”.

Consider `C[Se]/C(=N\C(=O)c1cc2ccccc2s1)NC(=O)c1cc2ccccc2s1`, for which the results for the GI50 with MCF7 and with HT-29 were 5070 nM and 5620 nM, respectively. Further, total growth inhibition in the series on HT-29 (TGI) required 40.1 µM. In addition, the Drug metabolism result in series [3] and in series [4] was “Not Active” throughout.

As for `C[Se]/C(=N\C(=O)c1ccc2c(c1)OCO2)NC(=O)c1ccc2c(c1)OCO2`, the GI50 in the series on MCF7 is 990 nM; with HT-29, 530 nM. Moreover, the Drug metabolism result in series [3] and in series [4] was “Not Active” throughout.

As for `C[Se]/C(=N\C(=O)c1cnc2ccccc2c1)NC(=O)c1cnc2ccccc2c1`, the Drug metabolism result in series [1] is “Active”; in series [2], “Active”; in series [3], “Not Active”; in series [4] it was “Not Active”. Also, the GI50 is 660 nM in the series with MCF7 and 200 nM in the series on HT-29.

For the molecule `C[Se]/C(=N\C(=O)c1cc(-c2ccccc2)nc2ccccc12)NC(=O)c1cc(-c2ccccc2)nc2ccccc12`, the GI50 with MCF7 is 490 nM; in the series with HT-29 it was 460 nM. For the same molecule, the total growth inhibition concentration (TGI) in the series with HT-29 came to 32.6 µM. For the same molecule, the Drug metabolism entry in series [3] and in series [4] was “Not Active” each time.

With `C[Se]/C(=N\C(=O)c1c2ccccc2nc2ccccc12)NC(=O)c1c2ccccc2nc2ccccc12`, the Drug metabolism result was “Active” in series [1], “Active” in series [2], “Not Active” in series [3] and “Not Active” in series [4]. Further, the GI50 with MCF7 was 73900 nM; with HT-29, 7630 nM. Further, the concentration for total growth inhibition (TGI) in the series with HT-29 was 64 µM.

With `CC[C@@]1(O)C(=O)OCc2c1cc1n(c2=O)Cc2cc3ccccc3nc2-1` [CAMPTOTHECIN], the concentration for total growth inhibition (TGI) with HT-29 was determined as 0.79 µM.

`COc1cccc2c1C(=O)c1c(O)c3c(c(O)c1C2=O)C[C@@](O)(C(=O)CO)C[C@@H]3O[C@H]1C[C@H](N)[C@H](O)[C@H](C)O1` [DOXORUBICIN] registered a concentration for total growth inhibition (TGI) with HT-29 of 6.31 µM.

For `CN(Cc1cnc2nc(N)nc(N)c2n1)c1ccc(C(=O)N[C@@H](CCC(=O)O)C(=O)O)cc1` [METHOTREXATE], the CC50 in the series on MCF7 (read-out: LC50 (the source's name)) was over 100 µM.

As to `CC(=O)O[C@H]1C(=O)[C@@]2(C)[C@H]([C@H](OC(=O)c3ccccc3)[C@]3(O)C[C@H](OC(=O)[C@H](O)[C@@H](NC(=O)c4ccccc4)c4ccccc4)C(C)=C1C3(C)C)[C@]1(OC(C)=O)CO[C@@H]1C[C@@H]2O` [PACLITAXEL], in the series with HT-29, total growth inhibition (TGI) required 0.2 µM. This counts as sub-micromolar.
